The text below walks through data of ChEMBL document CHEMBL3867450, “Synthesis of Natural Acylphloroglucinol-Based Antifungal Compounds against Cryptococcus Species” (J Nat Prod, 2016).

The nature of data set [1]: Selectivity index, ratio of IC50 for African green monkey Vero cells to MIC for Cryptococcus neoformans ATCC 90113. Type of data set: toxicity, cell-based. The settings on record: read-out: Selectivity Index. The method in brief: (§1)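 Selectivity index is the mammalian-cell IC50 (neutral red assay, Vero or LLC-PK1) divided by the MIC against C. neoformans ATCC 90113 (modified CLSI method).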

Data set [2] has as its system Cryptococcus bacillisporus. Description: Antifungal activity against Cryptococcus gattii ATCC 32609 assessed as growth inhibition measured after 72 hrs by CLSI method. It is filed as functional. The settings on record: ATCC 32609, 72 h. In outline: (§2)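 Susceptibility testing by a modified CLSI (formerly NCCLS) method against C. neoformans ATCC 90113, C. neoformans H99 (from Duke University) or C. gattii ATCC 32609. The top test concentration was 20 μg/mL. MIC is the lowest concentration allowing no detectable growth. IC50 is the concentration giving 50% growth inhibition.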

Data set [3] can be described thus: Selectivity index, ratio of IC50 for pig LLC-PK1 cells to MIC for Cryptococcus neoformans ATCC 90113. It is filed as toxicity, cell-based. The settings on record: read-out: Selectivity Index. In outline:
as §1

Data set [4] can be described thus: Antifungal activity against Cryptococcus neoformans ATCC 90113 assessed as growth inhibition measured after 72 hrs by CLSI method. It is filed as functional. The method in brief: as §2
Data set [5] deals with Cryptococcus neoformans. Description: Antifungal activity against Cryptococcus neoformans H99 assessed as growth inhibition measured after 72 hrs by CLSI method. The settings on record: var grubii H99 . It is filed as functional. In outline: as §2
Data set [6] can be described thus: Cytotoxicity against African green monkey Vero cells assessed as reduction in viable cells measured after 48 hrs by neutral red dye-based method. It is filed as toxicity, cell-based. The settings on record: African green monkey (Chlorocebus sabaeus). The method in brief: (§3)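 Vero (African green monkey kidney […]) and LLC-PK1 (pig kidney epithelial) cells were scored for viability by neutral red uptake. The top test concentration was 50 μg/mL. IC50 is the concentration causing 50% growth inhibition of the mammalian cells.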

A short description of data set [7]: Cytotoxicity against pig LLC-PK1 cells assessed as reduction in viable cells measured after 48 hrs by neutral red dye-based method. It is filed as toxicity, cell-based. The settings on record: pig (Sus scrofa). The method in brief:
as §3

A short description of data set [8]: Antifungal activity against Cryptococcus neoformans ATCC 90113 assessed as growth inhibition at 20 ug/ml measured after 72 hrs by CLSI method. Type of data set: functional. The method in brief: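 Primary screen against C. neoformans ATCC 90113 by a modified CLSI method at 20 μg/mL. Growth inhibition above 50% at this concentration was scored as active and taken to further testing.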

Data set [9] relates to Staphylococcus aureus. Kind of data set: Antibacterial activity against Staphylococcus aureus ATCC 29213 by CLSI method. It is filed as functional.
In data set [10] the test system is Cryptococcus bacillisporus. Description: Antifungal activity against Cryptococcus gattii ATCC 32609 assessed as growth inhibition at 20 ug/ml measured after 72 hrs by CLSI method. The settings on record: ATCC 32609, 72 h, read-out: GI. Type of data set: functional.
Data set [11] has as its system Cryptococcus neoformans. Kind of data set: Antifungal activity against Cryptococcus neoformans ATCC 90113 assessed as growth inhibition at 20 ug/ml measured after 72 hrs by CLSI method. The settings on record: read-out: GI.

Structures are written as SMILES. Values after ≈ are worked out from the molar mass of the structure shown. Active and inactive are the calls of the source. The calls are words filed in the database; no cut-off is given here.

The MIC is the least concentration at which growth counts as inhibited. In general, IC50 refers to the concentration at which inhibition is half-maximal. For the compound `CC(C)C(=O)c1c(O)cc(O)c(C(=O)C(C)C)c1O`, the selectivity ratio in [1] is 4.6; in data set [3] it was 7. The MIC in [2] came out at 2.1 µg/mL (≈ 7.89 µM); in data set [4], 2.5 µg/mL (≈ 9.39 µM); in data set [5], 3.3 µg/mL (≈ 12.4 µM); in [9], 1.3 µg/mL (≈ 4.88 µM). Also, the IC50 at 48 h was 11.5 µg/mL (≈ 43.2 µM) in data set [6] and 17.5 µg/mL (≈ 65.7 µM) in data set [7]. In addition, the growth inhibition (GI) in [8] is > 50%.
On to `CCOC(=O)Cc1c(O)cc(O)c(C(=O)C(C)C)c1O`, for which the growth inhibition (GI) in data set [8] was < 50%. For the same compound, the inhibition of growth at 20 µg/mL in data set [10] and in [11] was < 50% throughout.
`COc1cc(C(=O)c2c(O)cc(O)c(C(=O)C(C)C)c2O)cc(OC)c1OC`: in [8], the growth inhibition (GI) was < 50%. In addition, the inhibition of growth at 20 µg/mL in data set [10] and in [11] was < 50% throughout.
Take `CC(C)C(=O)c1c(O)cc(O)c(Cc2ccc(C(C)C)cc2)c1O`: the selectivity ratio in data set [1] and in [3] was > 33.3 in each case. Moreover, the minimum inhibitory concentration (MIC) in data set [2] came out at 2.1 µg/mL (≈ 6.39 µM); in data set [4] it was 1.5 µg/mL (≈ 4.57 µM); in data set [5], 2.1 µg/mL (≈ 6.39 µM); in data set [9], 10 µg/mL (≈ 30.4 µM). Further, the half-inhibitory concentration (IC50) at 48 h in data set [6] and in data set [7] was > 50 µg/mL in each case. Moreover, the growth inhibition (GI) in data set [8] is > 50%.
For `CC(C)C(=O)c1c(O)cc(O)cc1OCc1c(Cl)cccc1Cl`, the selectivity ratio was 3.9 in data set [1] and 4.2 in data set [3]. Besides, the minimal inhibitory concentration (MIC) amounted to 5 µg/mL (≈ 14.1 µM) in data set [2], 8.3 µg/mL (≈ 23.4 µM) in data set [4] and 5 µg/mL (≈ 14.1 µM) in data set [5]. Besides, the concentration for half-maximal inhibition (IC50) at 48 h in [6] was 32.5 µg/mL (≈ 91.5 µM); in [7], 34.5 µg/mL (≈ 97.1 µM). Moreover, the growth inhibition (GI) in [8] was > 50%.
For the compound `COc1ccc(C(=O)c2c(O)cc(O)c(C(=O)C(C)C)c2O)cc1`, the figures for the selectivity ratio in data set [1] and in data set [3] were 0.8 and 1.9, respectively. Further, the minimal inhibitory concentration (MIC) in data set [2] came out at 8.3 µg/mL (≈ 25.1 µM); in data set [4] it was 13.3 µg/mL (≈ 40.3 µM); in data set [5] it was 10 µg/mL (≈ 30.3 µM). Moreover, the IC50 at 48 h amounted to 10.5 µg/mL (≈ 31.8 µM) in data set [6] and 24.8 µg/mL (≈ 75.1 µM) in data set [7]. Besides, the growth inhibition (GI) in data set [8] is > 50%.
On to `CC(C)C(=O)c1c(O)cc(O)c(CC#N)c1O`, for which the growth inhibition (GI) in data set [8] was < 50%. For the same compound, the inhibition of growth at 20 µg/mL in data set [10] and in data set [11] was < 50% in each case.
In the case of `CC(C)C(=O)c1c(O)cc(O)cc1OCc1c(F)cccc1Cl`, the selectivity ratio in data set [1] and in data set [3] was > 10 throughout. The minimum inhibitory concentration (MIC) in data set [2] came to 5 µg/mL (≈ 14.8 µM); in [4], 5 µg/mL (≈ 14.8 µM); in [5], 8.3 µg/mL (≈ 24.5 µM). Moreover, the half-maximal inhibitory concentration (IC50) at 48 h in data set [6] and in data set [7] was > 50 µg/mL throughout. Also, the growth inhibition (GI) in [8] is > 50%. Besides, the result in data set [9] was Active.
For `CC(C)=CCc1c(O)cc(O)c(C(=O)C(C)C)c1O`, the values for the selectivity ratio in [1] and in data set [3] were 3.6 and 6.2, respectively. Further, the MIC in [2] worked out at 5 µg/mL (≈ 18.9 µM); in [4] it was 5 µg/mL (≈ 18.9 µM); in [5] it was 8.3 µg/mL (≈ 31.4 µM). Further, the half-inhibitory concentration (IC50) at 48 h came out at 18 µg/mL (≈ 68.1 µM) in data set [6] and 31 µg/mL (≈ 117 µM) in data set [7]. The growth inhibition (GI) in [8] was > 50%.
Consider `C#CCc1c(O)cc(O)c(C(=O)C(C)C)c1O`, for which the growth inhibition (GI) in data set [8] was < 50%. The inhibition of growth at 20 µg/mL in data set [10] and in data set [11] was < 50% each time.
As to `CC(C)C(=O)c1c(O)cc(O)c(Cc2ccccc2)c1O`, the selectivity ratio stood at 4.2 in data set [1] and 4.3 in data set [3]. The minimum inhibitory concentration (MIC) in [2] stood at 10 µg/mL (≈ 34.9 µM); in data set [4], 6.7 µg/mL (≈ 23.4 µM); in [5], 16.7 µg/mL (≈ 58.3 µM). For the same compound, the figures for the half-inhibitory concentration (IC50) at 48 h in data set [6] and in [7] were 28 µg/mL (≈ 97.8 µM) and 28.5 µg/mL (≈ 99.5 µM), respectively. In addition, the growth inhibition (GI) in data set [8] is > 50%.
Regarding `CCCC(=O)c1c(O)cc(O)c(C(=O)CCC)c1O`, the selectivity ratio is 6.9 in data set [1] and 11.7 in data set [3]. In addition, the MIC in data set [2] was found to be 1.5 µg/mL (≈ 5.63 µM); in data set [4], 2.1 µg/mL (≈ 7.89 µM); in data set [5] it was 2.5 µg/mL (≈ 9.39 µM). For the same compound, the IC50 at 48 h in data set [6] was determined as 14.5 µg/mL (≈ 54.5 µM); in data set [7] it was 24.5 µg/mL (≈ 92 µM). Moreover, the growth inhibition (GI) in data set [8] is > 50%.
As for `CCCC(=O)c1c(O)cc(O)c(C(=O)c2ccccc2)c1O`, the selectivity ratio in data set [1] amounted to 2.1; in data set [3], 4. The MIC in [2] stood at 5 µg/mL (≈ 16.6 µM); in data set [4] it was 6.7 µg/mL (≈ 22.3 µM); in data set [5], 6.7 µg/mL (≈ 22.3 µM). The IC50 at 48 h amounted to 14.3 µg/mL (≈ 47.6 µM) in data set [6] and 27 µg/mL (≈ 89.9 µM) in [7]. Besides, the growth inhibition (GI) in data set [8] is > 50%.
Turning to `CC(C)=CCC/C(C)=C/CC/C(C)=C/Cc1c(O)cc(O)c(C(=O)C(C)C)c1O`, the selectivity ratio was 3.3 in data set [1] and 3.6 in [3]. For the same compound, the results for the MIC in data set [2], in data set [4] and in data set [5] were 7.5 µg/mL (≈ 18.7 µM), 7.5 µg/mL (≈ 18.7 µM) and 5 µg/mL (≈ 12.5 µM), respectively. Further, the IC50 at 48 h in data set [6] worked out at 25 µg/mL (≈ 62.4 µM); in data set [7], 27 µg/mL (≈ 67.4 µM). Also, the growth inhibition (GI) in data set [8] was > 50%.
On to `C=CCc1c(O)cc(O)c(C(=O)C(C)C)c1O`, for which the growth inhibition (GI) in data set [8] is < 50%. The inhibition of growth at 20 µg/mL in data set [10] and in data set [11] was < 50% each time.
`CC(C)C(=O)c1c(O)cc(O)c(Cc2ccc([N+](=O)[O-])cc2)c1O`: the selectivity ratio in [1] was determined as 2.7; in [3], 4.2. Also, the minimum inhibitory concentration (MIC) in data set [2] stood at 5 µg/mL (≈ 15.1 µM); in data set [4] it was 6.7 µg/mL (≈ 20.2 µM); in [5], 10 µg/mL (≈ 30.2 µM). Moreover, the values for the IC50 at 48 h in [6] and in data set [7] were 18 µg/mL (≈ 54.3 µM) and 28 µg/mL (≈ 84.5 µM), respectively. For the same compound, in data set [8], the growth inhibition (GI) was > 50%.
On to `CC(C)C(=O)c1c(O)cc(O)c(Cc2c(Cl)cccc2Cl)c1O`, for which the figures for the selectivity ratio in data set [1] and in data set [3] were 27.5 and 29.5, respectively. For the same compound, the MIC in [2] turned out to be 2.1 µg/mL (≈ 5.91 µM); in [4], 1 µg/mL (≈ 2.82 µM); in data set [5], 4.2 µg/mL (≈ 11.8 µM). Further, the IC50 at 48 h came out at 27.5 µg/mL (≈ 77.4 µM) in data set [6] and 29.5 µg/mL (≈ 83 µM) in data set [7]. In addition, the growth inhibition (GI) in data set [8] was > 50%.
